From ChEMBL document CHEMBL3232832, “Derivatives of dibenzothiophene for positron emission tomography imaging of α7-nicotinic acetylcholine receptors” (J Med Chem, 2013)

Assays:
[1] = biological target: Neuronal acetylcholine receptor subunit alpha-7 (Homo sapiens, UniProt P36544); test: Binding affinity to alpha7 nAChR (unknown origin)
[2] = test system: Nucleic Acid; test: Ratio of drug uptake in cortex to cerebellum in pig; assay type: ADME, tissue-based, Sus scrofa; settings: in vivo
[3] = Ratio of drug uptake in cortex to cerebellum in mouse; assay type: ADME, organism-based; settings: in vivo
[4] = biological target: T1, Neuronal acetylcholine receptor subunit alpha-7 (Rattus norvegicus, UniProt Q05941); test: Displacement of [125I]alpha-bungarotoxin from rat cortical membrane alpha7-nAChR after 150 mins by gamma-counting analysis
T1 sequence (Q05941 whole entry): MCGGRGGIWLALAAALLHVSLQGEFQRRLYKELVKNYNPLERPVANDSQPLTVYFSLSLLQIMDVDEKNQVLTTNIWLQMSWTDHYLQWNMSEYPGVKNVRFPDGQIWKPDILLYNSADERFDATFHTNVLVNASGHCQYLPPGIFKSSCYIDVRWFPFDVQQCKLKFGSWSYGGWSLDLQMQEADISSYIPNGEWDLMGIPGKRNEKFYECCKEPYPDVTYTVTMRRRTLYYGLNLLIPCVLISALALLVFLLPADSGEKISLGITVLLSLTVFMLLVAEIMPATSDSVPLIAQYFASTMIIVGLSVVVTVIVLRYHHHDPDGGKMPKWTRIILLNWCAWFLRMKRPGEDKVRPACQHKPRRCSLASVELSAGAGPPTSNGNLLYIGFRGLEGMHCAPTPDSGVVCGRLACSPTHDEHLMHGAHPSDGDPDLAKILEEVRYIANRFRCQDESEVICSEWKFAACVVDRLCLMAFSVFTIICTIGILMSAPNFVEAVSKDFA

[5] = test system: Mus musculus; test: Toxicity in CD-1 mouse assessed as change in behavioral activity at 0.07 mCi, iv after 90 mins in presence of 7-(1,4-Diazabicyclo[3.2.2]nonan-4-yl)-2-fluorodibenzo[b,d]-thiophene 5,5-Dioxide; assay type: organism-based; settings: in vivo, 1.5 h
How it was run: (§1)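 CD-1 mice observed for behavioral and locomotor changes during self-blockade studies. [18F]tracer (0.07 mCi, i.v.) was co-injected with the non-radioactive ligand at 0.3 or 0.2 mg/kg i.v., dissolved in saline at pH 5.5. Brains were harvested at 90 min.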

[6] = test system: Cerebellum; test: Drug uptake in CD-1 mouse cerebellum at 0.07 mCi, iv after 90 mins in presence of 7-(1,4-Diazabicyclo[3.2.2]nonan-4-yl)-2-fluorodibenzo[b,d]-thiophene 5,5-Dioxide; assay type: ADME, organism-based; settings: in vivo, 1.5 h
How it was run: (§2)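 Male CD-1 mice, n=3. [18F] radiotracer (70 µCi, 0.2 mL) given i.v. together with unlabeled blocker in saline pH 5.5. Brain regions dissected at 90 min, gamma counted, expressed as %ID/g.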

[7] = test system: Nucleic Acid; test: Ratio of drug uptake from cortex to cerebellum in CD-1 mouse after 90 mins; assay type: ADME, tissue-based; settings: 1.5 h
[8] = test system: Cerebellum; test: Drug uptake in CD-1 mouse cerebellum at 70 uCi, iv followed by compound washout by gamma-counting analysis; assay type: ADME, organism-based; settings: in vivo
How it was run: (§3)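 Male CD-1 mice (25–30 g), three per time point. [18F] radiotracer (70 µCi, SA 8000–12000 mCi/µmol, in 0.2 mL saline) given by tail vein. Killed at several times up to 90 min. Dissected regions weighed and gamma counted against injectate standards, giving %ID/g.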

[9] = test system: Cerebellum; test: Ratio of clearance in CD-1 mouse cerebellum to clearance in CD-1 mouse other brain tissues at 70 uCi, iv followed by compound washout after 90 mins by gamma-counting analysis; assay type: ADME, organism-based; settings: in vivo, 1.5 h
How it was run: (§4)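 CD-1 mouse baseline biodistribution after i.v. [18F]radioligand (70 µCi, 8000–12000 mCi/µmol, in 0.2 mL saline), three mice per time point to 90 min. Regional gamma-counting gave %ID/g, and each region was expressed as a ratio to cerebellum.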

[10] = test system: Nucleic Acid; test: Ratio of drug uptake from superior and inferior colliculus to cerebellum in CD-1 mouse after 90 mins; assay type: ADME, nucleic-acid assay; settings: 1.5 h; how it was run: as §4
[11] = test system: Cerebellum; test: Drug uptake in CD-1 mouse colliculus at 0.07 mCi, iv after 90 mins relative to drug uptake in CD-1 mouse cerebellum; assay type: ADME, organism-based; settings: in vivo, 1.5 h
[12] = test system: Brain; test: Drug uptake in CD-1 mouse other brain regions at 0.07 mCi, iv after 90 mins in presence of 3-(1,4-Diazabicyclo[3.2.2]nonan-4-yl)dibenzo[b,d]-thiophene 5,5-dioxide; assay type: ADME, organism-based; settings: in vivo, 1.5 h
How it was run: (§5)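 Male CD-1 mice. [18F]tracer (0.07 mCi, SA 11000 mCi/µmol, i.v.) co-injected with α7 antagonist blocker at 0.001, 0.0045 or 0.014 mg/kg, handled as in the dose-escalation blockade. Brain regions harvested at 90 min and gamma-counted. %ID/g, mean ± SD, n=3; ANOVA versus controls.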

[13] = Drug uptake in CD-1 mouse superior and inferior colliculus at 70 uCi, iv followed by compound washout by gamma-counting analysis; assay type: ADME, organism-based; settings: in vivo
How it was run: (§6)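 Male CD-1 mice (25–30 g) given [18F]radioligand i.v. into a lateral tail vein (70 µCi, 8000–12000 mCi/µmol, in 0.2 mL saline). Killed by cervical dislocation at various times, three per time point. Brains dissected on ice; regions weighed and gamma-counted with injectate standards. Result as %ID/g.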

[14] = Drug uptake in CD-1 mouse superior and inferior colliculus at 0.07 mCi, iv after 90 mins in presence of 3-(1,4-Diazabicyclo[3.2.2]nonan-4-yl)dibenzo[b,d]-thiophene 5,5-dioxide; assay type: ADME, organism-based; settings: in vivo, 1.5 h; how it was run: as §5
[15] = test system: Thalamus; test: Drug uptake in CD-1 mouse thalamus at 70 uCi, iv followed by compound washout by gamma-counting analysis; assay type: ADME, organism-based; settings: in vivo; how it was run: as §6
[16] = test system: Cerebellum; test: Drug uptake in CD-1 mouse cerebellum at 0.07 mCi, iv after 90 mins in presence of 3-(1,4-Diazabicyclo[3.2.2]nonan-4-yl)dibenzo[b,d]-thiophene 5,5-dioxide; assay type: ADME, organism-based; settings: in vivo, 1.5 h
[17] = test system: Mus musculus; test: Toxicity in CD-1 mouse assessed as change in locomotor activity at 0.07 mCi, iv after 90 mins in presence of 7-(1,4-Diazabicyclo[3.2.2]nonan-4-yl)-2-fluorodibenzo[b,d]-thiophene 5,5-Dioxide; assay type: organism-based; settings: in vivo, 1.5 h; how it was run: as §1
[18] = test system: Cerebellum; test: Drug uptake in CD-1 mouse cerebellum at 0.07 mCi, iv after 90 mins in presence of 3-(1,4-Diazabicyclo[3.2.2]nonan-4-yl)-6-fluorodibenzo[b,d]thiophene 5,5-Dioxide; assay type: ADME, organism-based; settings: in vivo, 1.5 h; how it was run: as §2
[19] = test system: Hippocampus; test: Drug uptake in CD-1 mouse hippocampus at 0.07 mCi, iv after 90 mins in presence of 3-(1,4-Diazabicyclo[3.2.2]nonan-4-yl)dibenzo[b,d]-thiophene 5,5-dioxide; assay type: ADME, organism-based; settings: in vivo, 1.5 h
[20] = test system: Hippocampus; test: Drug uptake in CD-1 mouse hippocampus at 70 uCi, iv followed by compound washout by gamma-counting analysis; assay type: ADME, organism-based; settings: in vivo; how it was run: as §3
[21] = Drug uptake in CD-1 mouse frontal cortex at 70 uCi, iv followed by compound washout by gamma-counting analysis; assay type: ADME, organism-based; settings: in vivo; how it was run: as §3
[22] = test system: Striatum; test: Drug uptake in CD-1 mouse striatum at 70 uCi, iv followed by compound washout by gamma-counting analysis; assay type: ADME, organism-based; settings: in vivo; how it was run: as §6
[23] = test system: Nucleic Acid; test: Ratio of drug uptake from hippocampus to cerebellum in CD-1 mouse after 90 mins; assay type: ADME, nucleic-acid assay; settings: 1.5 h
[24] = Selectivity ratio of Ki for alpha4beta2 nAChR (unknown origin) to Ki for rat cortical membrane alpha7 nAChR
[25] = Selectivity ratio of Ki for human 5HT3 receptor to Ki for rat cortical membrane alpha7 nAChR
[26] = test system: Nucleic Acid; test: Ratio of drug uptake in cortex to cerebellum in CD-1 mouse by gamma-counting analysis; assay type: ADME, tissue-based; settings: in vivo
[27] = biological target: T1, Neuronal acetylcholine receptor subunit alpha-7; test: Displacement of [125I]-alpha-BTX from rat alpha7-nAChR after 2 hrs by scintillation counting analysis
[28] = test system: Nucleic Acid; test: Ratio of drug uptake in cortex to cerebellum in Danish Landrace pig; assay type: ADME, tissue-based, Sus scrofa; settings: in vivo
[29] = biological target: T1, Neuronal acetylcholine receptor subunit alpha-7; test: Binding affinity to rat brain alpha7 nAChR
[30] = biological target: T1, Neuronal acetylcholine receptor subunit alpha-7; test: Displacement of [3H]MLA from rat alpha7 nAChR
[31] = test system: Nucleic Acid; test: Ratio of drug uptake in cortex to cerebellum in CD-1 mouse at 0.67 MBq after 5 to 120 mins; assay type: ADME; settings: in vivo
[32] = biological target: T1, Neuronal acetylcholine receptor subunit alpha-7; test: Displacement of [125I]alpha-bungarotoxin from Sprague-Dawley rat brain alpha7-nAChR after 3 hrs

Neuronal acetylcholine receptor subunit alpha-7 (Homo sapiens, UniProt P36544), sequence (P36544 whole entry): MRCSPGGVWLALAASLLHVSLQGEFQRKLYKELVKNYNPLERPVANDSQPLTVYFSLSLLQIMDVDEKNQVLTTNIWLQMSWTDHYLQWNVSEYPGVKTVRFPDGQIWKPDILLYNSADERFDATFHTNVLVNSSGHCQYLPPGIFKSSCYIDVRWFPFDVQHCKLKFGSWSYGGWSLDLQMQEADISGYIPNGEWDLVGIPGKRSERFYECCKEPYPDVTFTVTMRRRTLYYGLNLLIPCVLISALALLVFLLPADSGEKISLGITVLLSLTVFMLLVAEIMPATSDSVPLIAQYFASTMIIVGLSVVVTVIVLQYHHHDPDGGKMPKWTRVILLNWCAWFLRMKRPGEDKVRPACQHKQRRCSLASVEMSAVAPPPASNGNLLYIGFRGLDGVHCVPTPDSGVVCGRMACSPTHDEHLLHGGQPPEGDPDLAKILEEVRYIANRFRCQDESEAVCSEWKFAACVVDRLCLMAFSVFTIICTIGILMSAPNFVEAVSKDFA

With `[18F]c1ccc(-c2nnc(N3CCN4CCC3CC4)o2)cc1` the Ki [1] was 11.6 nM, the Ratio [2] was 0.8 and the Ratio [3] was 0.4. For the same compound, the Ki [4] was 38 nM.
For `O=[11C](Nc1ccc(Br)cc1)OC1CN2CCC1CC2` (stereo unspecified), the Ratio [3] was 0.3.
With `O=S1(=O)c2ccc([18F])cc2-c2ccc(N3CCN4CCC3CC4)cc21` the Activity [5] was “Non-toxic”, the Drug uptake [6] was “Active” and the Ratio [7] was 2. For the same compound, the Drug uptake [8] was “Active”, the Ratio [9] was 4.5 and the Ratio [10] was 2. For the same compound, the Drug uptake [11] was 80%, the Drug uptake [12] was “Not Active” and the Drug uptake [13] was “Active”. The Drug uptake [14] was “Not Active”, the Drug uptake [15] was “Active” and the Drug uptake [16] was “Not Active”. For the same compound, the Activity [17] was “Non-toxic”, the Drug uptake [18] was “Active” and the Drug uptake [19] was “Not Active”. For the same compound, the Drug uptake [20] was “Active”, the Drug uptake [21] was “Active” and the Drug uptake [22] was “Active”. It also gave a Ratio [23] of 3.1.
Compound `O=S1(=O)c2ccc(F)cc2-c2ccc(N3CCN4CCC3CC4)cc21` has a Ratio Ki [24] of 663 and a Ratio Ki [25] of 378.
With `[11CH3]N1CC2CN(c3ccc(-c4ccc5[nH]ccc5c4)nn3)CC2C1` (stereo unspecified) the Ki [1] was 0.24 nM and the Ratio [26] was 0.5.
For `O=S1(=O)c2ccc(I)cc2-c2ccc(N3CCN4CCC3CC4)cc21`, the Ratio Ki [24] was 63.
With `O=S1(=O)c2ccccc2-c2ccc(N3CCN4CCC3CC4)c(F)c21` the Ratio Ki [24] was 66.
`CN1C[C@H]2CN(c3ccc4c(c3)C(=O)c3cc(N5C[C@@H]6CN([11CH3])[C@@H]6C5)ccc3-4)C[C@H]21` gave a Ki [1] of 0.092 nM.
Work on `[11CH3]n1cccc1-c1nnc(N2CCN3CCC2CC3)o1` yielded a Ki [27] of 2.2 nM, a Ratio [28] of 1 and a Ki [4] of 20.4 nM.
`[11CH3]N1CC2CN(c3ccc(-c4ccccc4)nn3)CC2C1` (stereo unspecified) gave a Ratio [3] of 0.2 and a Ki [29] of 10.8 nM.
With `[18F]c1ccccc1-c1cnc2c(c1)CC1(CN3CCC1CC3)O2` (stereo unspecified) the Ki [30] was 0.2 nM, the Ratio [3] was 0.8 and the Ki [4] was 3.3 nM.
For `O=S1(=O)c2ccccc2-c2c(N3CCN4CCC3CC4)ccc(F)c21`, the Ratio Ki [24] was 210.
For `[11CH3]N1CC2CN(c3ccc4oc5ccccc5c(=O)c4c3)CC2C1` (stereo unspecified), the Ki [30] was 11 nM.
`[125I]c1occc1-c1cnc2c(c1)CC1(CN3CCC1CC3)O2` (stereo unspecified) showed a Ratio [31] of 0.6.
`O=S1(=O)c2cc(N3CCN4CCC3CC4)ccc2-c2cccc(F)c21` showed a Ratio Ki [24] of 1370 and a Ratio Ki [25] of 561.
For `[11CH3]c1ccc(OC(=O)N2CCN3CCC2CC3)cc1`, the Ki [32] was 46 nM and the Ratio [3] was 0.6.
